Rows were chosen to be rich in hits. Some 6.7% of all compounds tested hit in one or more screens of this group.
CSC inhib = cancer stem cell inhibition; 1.1% of 300,000 active; cancer stem cell-like cells viability, luminescence; inhibition, % at 7.5 µM; in the data active = inhibition above about 75%; tested in HMLE shEcad cells
NR3A LBD binder = modulates the human NR3A ligand-binding domain; NR3A LBD differential scanning fluorimetry, Tm shift; 0% = protein alone, 100% = glycine-bound protein; Tm shift relative to glycine control, % at 25 µM; 2.5% of 340,000 active;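 active = melting temperature shift of at least 10% of the positive control shift, at one fixed dose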
PREPL inh = human PREPL enzyme inhibition | 0.68% of 320,000 active | recombinant PREPL, fluorescence polarization activity-based probe | Q4J6C6 | inhibition, % at 5.96 µM | AID 2751; in the data active = inhibition above about 43%;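 also: 0% = enzyme with DMSO and 100% = wells lacking enzyme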
Target sequence (Q4J6C6 whole entry, looked up): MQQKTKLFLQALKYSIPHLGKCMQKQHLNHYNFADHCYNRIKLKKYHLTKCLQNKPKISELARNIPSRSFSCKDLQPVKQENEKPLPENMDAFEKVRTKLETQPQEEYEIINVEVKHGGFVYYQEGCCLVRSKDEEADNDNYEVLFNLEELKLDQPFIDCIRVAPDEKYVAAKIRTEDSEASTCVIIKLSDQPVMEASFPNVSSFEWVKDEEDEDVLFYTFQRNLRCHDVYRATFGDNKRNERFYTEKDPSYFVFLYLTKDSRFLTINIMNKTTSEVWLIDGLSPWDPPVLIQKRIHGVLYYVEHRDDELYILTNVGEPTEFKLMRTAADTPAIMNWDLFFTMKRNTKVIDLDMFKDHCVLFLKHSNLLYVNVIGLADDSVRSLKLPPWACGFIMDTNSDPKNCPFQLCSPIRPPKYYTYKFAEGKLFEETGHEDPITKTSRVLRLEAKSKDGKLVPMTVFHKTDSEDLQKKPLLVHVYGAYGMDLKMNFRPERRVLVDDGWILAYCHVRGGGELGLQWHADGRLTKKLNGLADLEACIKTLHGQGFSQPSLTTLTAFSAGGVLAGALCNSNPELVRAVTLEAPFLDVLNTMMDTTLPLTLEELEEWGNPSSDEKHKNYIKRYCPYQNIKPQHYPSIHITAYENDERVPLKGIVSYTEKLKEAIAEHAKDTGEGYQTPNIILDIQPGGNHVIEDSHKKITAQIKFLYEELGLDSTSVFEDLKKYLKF
Beta apoptosis = blocks beta cell apoptosis | INS-1E cytokine-induced death, ATP luminescence, 48 h; percent of positive-control rescue, neutral wells zero | 0.8% of 300,000 active | protection from apoptosis, % (test concentration not listed) | AID 435005;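 active = Every replicate reaches about 75%, or at least half do and their mean reaches it too, limit read from the data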;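 also: 0% = cytokine-treated negative control wells and 100% = positive control rescue; higher means more ATP so stronger rescue from cytokine killing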
T cruzi inh = blocks replication of Trypanosoma cruzi; inhibition, % (no concentration beside the values); T. cruzi beta-gal in NIH3T3, luminescence, 90 h; 1.4% of 300,000 active;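 active = mean inhibition across valid replicates above about 55%, limit read from the data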;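 also: signal also drops with host cell toxicity which is not excluded here; 0% = plate median of DMSO wells and 100% = zero luminescence signal; higher percent means less beta-gal luminescence so fewer parasites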
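System: NIH/3T3 fibroblasts plus reporter T. cruzi. Medium: DMEM plus 2% FBS. Probe or stimulus: 5000 reporter trypomastigotes per well. Compound: single 50 nL compound addition per well in DMSO. Incubation: co-culture of at least 90 h after 3 h attachment. Detection: GalScreen β-gal luminescence, detergent lysis, 60 min. Evaluation: parasite load inhibition, %.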
CHOP inh = blocks CHOP induction under ER stress | CHO-K1 CHOP-promoter luciferase, tunicamycin-induced, 15-18 h | 3.8% of 220,000 active | inhibition, % at 10 µM;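 active = compounds that reduced the stress-induced luciferase reporter signal by more than about 70% of percent inhibition, limit read from the data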;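 also: 0% = tunicamycin plus vehicle and 100% = wells without tunicamycin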
* hit, by the source's call.

O=C(Nc1cccc(NC(=O)c2ncn[nH]2)c1)c1cccc(Cl)c1 was read as CSC inhib 36, NR3A LBD binder 12*, PREPL inh 3, Beta apoptosis -11, T cruzi inh 42 and CHOP inh 18.
`Nc1ccc(Sc2cnn(-c3ccccc3)c(=O)c2Cl)cc1` gave CSC inhib 5, NR3A LBD binder -3, PREPL inh 12, Beta apoptosis -3, T cruzi inh -4 and CHOP inh 61.
`CC1=CC(C)C(C[N+]2(C)CCCCC2)C(C)C1` (stereo unspecified) gave CSC inhib 2, NR3A LBD binder 1, PREPL inh 4, Beta apoptosis 1, T cruzi inh -2 and CHOP inh 8.
CCc1nc(Nc2ccccc2)c2oc3ccccc3c2n1 was read as CSC inhib 16, NR3A LBD binder -11, PREPL inh -2, Beta apoptosis 4, T cruzi inh 11 and CHOP inh 72*.
`Cn1c(SCC(=O)c2ccc(O)c(O)c2)nnc1-c1ccccc1` gave CSC inhib 5, NR3A LBD binder -1, Beta apoptosis -7 and T cruzi inh -12.
For O=c1[nH]c2ccc(Cl)cc2c(-c2ccccc2)c1N1CCOCC1 the results were CSC inhib 27, NR3A LBD binder 0, PREPL inh 2, Beta apoptosis -4, T cruzi inh 13 and CHOP inh 57.
Screening CCOc1ccc(C(=O)Nc2ccc3[nH]ncc3c2)cc1 returned CSC inhib -2, NR3A LBD binder 7, PREPL inh 11, Beta apoptosis 3 and T cruzi inh 2.
Screening Cc1ccc2[nH]c(C)c(/C=N/Nc3nc4ccccc4s3)c2c1 returned CSC inhib -15, NR3A LBD binder 24*, PREPL inh 21, Beta apoptosis 2, T cruzi inh 61* and CHOP inh 78*.
CCN(CC(=O)NCc1ccc(F)cc1)C(=O)CCNS(=O)(=O)c1cccc(C)c1 was read as CSC inhib 1, NR3A LBD binder -1, PREPL inh 9 and Beta apoptosis -3.
Nc1nc(O)c(Sc2ccccc2[N+](=O)[O-])c(=O)[nH]1 was read as CSC inhib -16, NR3A LBD binder 17*, PREPL inh -5, Beta apoptosis -4 and T cruzi inh -10.
For Cc1ccc(C2OCC(C)([N+](=O)[O-])CO2)cc1 (stereo unspecified) the results were NR3A LBD binder -1.
`CCOc1ccccc1N1CC(C(=O)N(C)Cc2cccnc2)CC1=O` (stereo unspecified) gave CSC inhib 4, NR3A LBD binder 1, PREPL inh 11, Beta apoptosis 0 and T cruzi inh -2.
Screening Cc1cc(C)nc(NS(=O)(=O)c2ccc(NC(=O)CSc3nc(-c4ccccc4)c(C#N)c(=O)[nH]3)cc2)n1 returned CSC inhib -3, NR3A LBD binder -1, PREPL inh -24, T cruzi inh 5 and CHOP inh -3.
S=C(NCC1CCCCC1)Nc1ccc(Oc2ccccc2)cc1 was read as CSC inhib inconclusive, NR3A LBD binder 16*, PREPL inh 4, Beta apoptosis 5, T cruzi inh 55* and CHOP inh 73*.
`Cc1ccc(-c2onc3ccc(C4(C)OCCO4)cc23)cc1` gave CSC inhib 15, NR3A LBD binder 4, PREPL inh 1, Beta apoptosis -8, T cruzi inh -10 and CHOP inh 86*.
N#CSC(c1ccccc1)c1nc2ccccc2[nH]c1=O (stereo unspecified) was read as CSC inhib 2, NR3A LBD binder -1, PREPL inh -5, Beta apoptosis 7 and T cruzi inh -11.
`COc1ccc(Cn2c(/C=C/c3ccccc3)nc3ccccc32)cc1` gave CSC inhib 48, NR3A LBD binder -4, PREPL inh 7, Beta apoptosis 32, T cruzi inh 35 and CHOP inh 47.
C=CCN(CC=C)CCOc1cccc2ccccc12 was read as CSC inhib -12, NR3A LBD binder 12*, PREPL inh 0, Beta apoptosis 5, T cruzi inh 2 and CHOP inh 76*.
Screening Cc1cc(C)c(S(=O)(=O)c2ccccc2Cl)c(Cl)n1 returned CSC inhib 16, PREPL inh -5, Beta apoptosis -4, T cruzi inh 55* and CHOP inh -11.

Screening data from PubChem BioAssay.
